Source: ChEMBL document CHEMBL4041491, “Imidazo[1,2-a]pyrazin-8-amine core for the design of new adenosine receptor antagonists: Structural exploration to target the A3 and A2A subtypes” (Eur J Med Chem, 2017)
pIC50, pKi: −log10 of the molar value.

Tests used:
[1] = molecular target: T1, Adenosine receptor A1 (Homo sapiens) (UniProt P30542); assay: Displacement of [3H]DPCPX from human adenosine A1 receptor expressed in CHO cell membranes at 1 uM after 120 mins by scintillation counting method relative to control
T1 sequence (whole entry): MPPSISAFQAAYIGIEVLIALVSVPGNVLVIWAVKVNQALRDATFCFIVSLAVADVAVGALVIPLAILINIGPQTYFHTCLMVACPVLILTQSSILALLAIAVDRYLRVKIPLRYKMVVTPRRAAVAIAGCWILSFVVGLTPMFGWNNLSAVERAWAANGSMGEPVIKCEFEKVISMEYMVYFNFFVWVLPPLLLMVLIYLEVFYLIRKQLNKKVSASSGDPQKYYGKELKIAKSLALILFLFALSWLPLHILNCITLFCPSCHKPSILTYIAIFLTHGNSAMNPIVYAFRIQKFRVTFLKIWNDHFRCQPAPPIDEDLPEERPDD
Method in brief: (§1)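 hA1 CHO membranes (50 µg protein) with 1 nM [3H]DPCPX in 50 mM Tris HCl pH 7.4, 120 min at 25 °C. Six to eight antagonist concentrations, or 1 µM for percent inhibition. Nonspecific binding with 1 µM DPCPX. Ki via Cheng–Prusoff, four assays in duplicate, means ± SEM.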

Adenosine receptor A2a [2] = molecular target: T2, Adenosine receptor A2a (Homo sapiens, UniProt P29274); assay: Displacement of [3H]ZM241385 from human adenosine A2A receptor expressed in CHO cell membranes at 1 uM after 60 mins by scintillation counting method relative to control
T2 sequence (P29274 whole entry): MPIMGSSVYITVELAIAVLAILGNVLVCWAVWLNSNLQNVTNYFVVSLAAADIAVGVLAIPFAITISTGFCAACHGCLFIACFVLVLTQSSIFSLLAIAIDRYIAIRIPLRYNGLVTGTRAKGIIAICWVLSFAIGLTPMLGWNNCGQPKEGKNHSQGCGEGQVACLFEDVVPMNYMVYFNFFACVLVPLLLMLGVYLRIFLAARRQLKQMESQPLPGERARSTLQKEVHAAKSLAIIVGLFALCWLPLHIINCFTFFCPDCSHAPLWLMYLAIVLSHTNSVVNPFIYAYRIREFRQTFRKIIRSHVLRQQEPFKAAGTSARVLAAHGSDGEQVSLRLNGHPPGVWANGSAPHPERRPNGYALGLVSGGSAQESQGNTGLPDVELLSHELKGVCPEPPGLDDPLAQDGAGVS
Method in brief: (§2)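 hA2A CHO membranes (50 µg protein) with 1 nM [3H]ZM241385 in 50 mM Tris HCl, 10 mM MgCl2, pH 7.4, 60 min at 4 °C. Six to eight antagonist concentrations, or 1 µM for percent inhibition. Nonspecific binding with 1 µM ZM241385. Ki via Cheng–Prusoff, four assays in duplicate, means ± SEM.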

[3] = molecular target: T3, Adenosine receptor A2b (Homo sapiens) (UniProt P29275); assay: Antagonist activity at human A2B receptor expressed in CHO cells assessed as inhibition of NECA-stimulated cAMP production at 1 uM by [3H]cAMP competition binding based scintillation counting method relative to control; type: functional, cell-based
T3 sequence (whole entry): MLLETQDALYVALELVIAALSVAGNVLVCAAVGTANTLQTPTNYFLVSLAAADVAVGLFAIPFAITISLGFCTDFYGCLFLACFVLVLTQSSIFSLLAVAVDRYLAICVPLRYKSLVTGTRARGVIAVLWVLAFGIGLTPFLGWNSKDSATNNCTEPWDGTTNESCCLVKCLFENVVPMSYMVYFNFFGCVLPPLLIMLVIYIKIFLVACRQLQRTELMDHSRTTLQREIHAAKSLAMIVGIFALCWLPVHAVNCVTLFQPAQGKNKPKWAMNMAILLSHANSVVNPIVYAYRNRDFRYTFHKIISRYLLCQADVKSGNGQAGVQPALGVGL
Method in brief: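 Transfected CHO cells (1 × 10^6/assay) in buffered saline pH 7.4 with adenosine deaminase 2 IU/ml and Ro 20-1724, preincubated 10 min at 37 °C. Test compound at 1 μM against 200 nM NECA-stimulated cAMP. TCA stop, ether extraction, cAMP measured by [3H]cAMP competition binding to bovine adrenal binding protein. Result given as percent inhibition.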

Adenosine receptor A3 [4] = molecular target: T4, Adenosine receptor A3 (Homo sapiens, UniProt P0DMS8); assay: Displacement of [125I]AB-MECA from human adenosine A3 receptor expressed in CHO cell membranes at 1 uM after 120 mins by scintillation counting method relative to control
T4 sequence (P0DMS8 whole entry, looked up): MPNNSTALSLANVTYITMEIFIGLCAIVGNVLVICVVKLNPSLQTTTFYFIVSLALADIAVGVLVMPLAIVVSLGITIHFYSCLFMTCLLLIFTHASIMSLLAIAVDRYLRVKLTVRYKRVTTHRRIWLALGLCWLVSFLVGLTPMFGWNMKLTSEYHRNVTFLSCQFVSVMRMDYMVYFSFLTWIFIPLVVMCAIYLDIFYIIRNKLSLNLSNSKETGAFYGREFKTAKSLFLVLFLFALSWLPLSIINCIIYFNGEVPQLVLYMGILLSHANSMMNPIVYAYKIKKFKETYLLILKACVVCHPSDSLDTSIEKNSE

Adenosine receptor A1 = molecular target: T5, Adenosine receptor A1 (Homo sapiens, UniProt P30542); assay: Displacement of [3H]DPCPX from human adenosine A1 receptor expressed in CHO cell membranes after 120 mins by scintillation counting method; method in brief: as §1
T5 sequence (P30542 whole entry): T1 sequence (whole entry)

Adenosine receptor A3 [5] = molecular target: T4, Adenosine receptor A3; assay: Displacement of [125I]AB-MECA from human adenosine A3 receptor expressed in CHO cell membranes after 120 mins by scintillation counting method
Method in brief: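 hA3 CHO membranes (50 µg protein) with 0.5 nM [125I]AB-MECA in 50 mM Tris HCl, 10 mM MgCl2, 1 mM EDTA, pH 7.4, 120 min at 4 °C. Six to eight ligand concentrations, or 1 µM for percent inhibition. Nonspecific binding with 1 µM AB-MECA; GF/B filtration. Ki by Cheng–Prusoff, four assays in duplicate, means ± SEM.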

Adenosine receptor A3 [6] = molecular target: T4, Adenosine receptor A3; assay: Antagonist activity at human A3 receptor expressed in CHO cells assessed as inhibition of CI-IB-MECA-mediated inhibition of cAMP production by [3H]cAMP competition binding based scintillation counting method; type: cell-based
Method in brief: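 hA3-transfected CHO cells (1 × 10^6/assay) in buffered saline pH 7.4 with adenosine deaminase and Ro 20-1724, preincubated 10 min at 37 °C. Antagonism of 100 nM Cl-IB-MECA inhibition of 1 µM forskolin-stimulated cAMP. cAMP measured by [3H]cAMP protein-binding assay. IC50 by sigmoid nonlinear regression, four independent experiments in triplicate, means ± SEM.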

[7] = molecular target: T6, Adenosine receptor A3 (Rattus norvegicus) (UniProt P28647); assay: Displacement of [125I]AB-MECA from rat adenosine A3 receptor expressed in HEK293 cell membranes at 1 uM after 120 mins by scintillation counting method relative to control
T6 sequence (whole entry): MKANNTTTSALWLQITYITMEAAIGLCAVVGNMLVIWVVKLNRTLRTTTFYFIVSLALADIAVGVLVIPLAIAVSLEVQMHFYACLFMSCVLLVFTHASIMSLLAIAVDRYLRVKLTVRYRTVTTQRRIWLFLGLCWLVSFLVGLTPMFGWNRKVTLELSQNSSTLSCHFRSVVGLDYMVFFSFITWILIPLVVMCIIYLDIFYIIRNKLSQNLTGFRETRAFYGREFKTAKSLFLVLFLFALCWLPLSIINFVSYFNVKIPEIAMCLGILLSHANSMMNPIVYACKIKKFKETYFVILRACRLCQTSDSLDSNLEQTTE
Method in brief: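 rA3 receptor in HEK293 membranes (10 μg protein), 0.5 nM [125I]AB-MECA, 50 mM Tris–HCl, 10 mM MgCl2, 1 mM EDTA, pH 7.4, 120 min at 25 °C. Nonspecific binding with 1 μM AB-MECA; filtration and scintillation counting. Percent inhibition of specific binding at 1 µM.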

Adenosine receptor A2a [8] = molecular target: T2, Adenosine receptor A2a; assay: Displacement of [3H]ZM241385 from human adenosine A2A receptor expressed in CHO cell membranes after 60 mins by scintillation counting method; method in brief: as §2

inhibition [1] [%]	inhibition (Adenosine receptor A2a [2]) [%]	inhibition [3] [%]	inhibition (Adenosine receptor A3 [4]) [%]	pKi (Adenosine receptor A1)	pKi (Adenosine receptor A3 [5])	pIC50 (Adenosine receptor A3 [6])	inhibition [7] [%]	pKi (Adenosine receptor A2a [8])	Compound
29	11	27	24	–	–	–	–	–	COc1ccc(-c2cn3cc(Br)nc(N)c3n2)cc1
1	1	1	–	–	6.81	–	–	–	O=C(Nc1nc(-c2ccccc2)cn2cc(-c3ccccc3)nc12)c1ccc(Cl)cc1
30	13	30	12	–	–	–	–	–	Nc1nccn2cc(-c3ccccc3)nc12
6	8	1	–	–	7.60	7.14	1	–	COc1ccc(C(=O)Nc2nc(-c3ccccc3)cn3cc(-c4ccccc4)nc23)cc1
1	1	1	6	–	–	–	–	–	O=C(Nc1ccccc1)Nc1nccn2cc(-c3ccccc3)nc12
1	1	3	31	–	–	–	–	–	O=C(c1ccc(F)cc1)N(C(=O)c1ccc(F)cc1)c1nc(-c2ccccc2)cn2cc(-c3ccccc3)nc12
1	3	1	–	–	6.79	–	–	–	COc1ccc(C(=O)Nc2nccn3cc(-c4ccccc4)nc23)cc1
10	1	4	1	–	–	–	–	–	Nc1nc(-c2ccc(OCc3ccccc3)cc2)cn2cc(-c3ccccc3)nc12
7	9	3	1	–	–	–	–	–	Nc1nc(-c2cccc(C(=O)O)c2)cn2cc(-c3ccccc3)nc12
3	1	2	1	–	–	–	–	–	Nc1nc(-c2ccc(Cl)cc2)cn2cc(-c3ccccc3)nc12
28	38	13	20	–	–	–	–	–	Nc1nc(-c2ccco2)cn2cc(-c3ccccc3)nc12
5	1	4	–	–	6.73	–	–	–	O=C(Nc1nc(-c2ccccc2)cn2cc(-c3ccccc3)nc12)c1cccs1
1	1	1	–	–	7.09	6.63	2	–	O=C(Nc1nc(-c2ccccc2)cn2cc(-c3ccccc3)nc12)c1ccccc1

Further lines, the compound ahead of its results:

Compound	inhibition [1] [%]	inhibition (Adenosine receptor A2a [2]) [%]	inhibition [3] [%]	inhibition (Adenosine receptor A3 [4]) [%]	pKi (Adenosine receptor A1)	pKi (Adenosine receptor A3 [5])	pIC50 (Adenosine receptor A3 [6])	inhibition [7] [%]	pKi (Adenosine receptor A2a [8])
O=C(Nc1nccn2cc(-c3ccco3)nc12)c1ccccc1	7	1	1	22	–	–	–	–	–
Nc1nc(Br)cn2cc(-c3ccccc3)nc12	–	18	40	14	6.38	–	–	–	–
O=C(Nc1nccn2cc(-c3ccccc3)nc12)c1ccccc1	18	1	2	–	–	7.28	6.79	2	–
Cc1ccc(C(=O)Nc2nccn3cc(-c4ccccc4)nc23)cc1	26	21	10	45	–	–	–	–	–
COc1ccc(-c2cn3cc(-c4ccccc4)nc3c(N)n2)cc1	20	23	16	23	–	–	–	–	–
O=C(Cc1ccccc1)Nc1nccn2cc(-c3ccccc3)nc12	46	37	15	–	–	6.28	–	–	–
O=C(c1ccccc1)N(C(=O)c1ccccc1)c1nccn2cc(-c3ccccc3)nc12	4	5	3	–	–	7.19	6.73	1	–
O=C(Nc1nc(-c2ccccc2)cn2cc(-c3ccccc3)nc12)c1ccco1	10	1	2	–	–	7.17	–	–	–
Nc1nc(-c2ccco2)cn2cc(-c3ccco3)nc12	–	–	30	38	6.50	–	–	–	6.07
O=C(Nc1nccn2cc(-c3ccccc3)nc12)C(c1ccccc1)c1ccccc1	32	1	25	–	–	6.61	–	–	–
Nc1nccn2cc(-c3ccco3)nc12	21	12	1	5	–	–	–	–	–
Cc1ccc(C(=O)Nc2nc(-c3ccccc3)cn3cc(-c4ccccc4)nc23)cc1	1	1	3	–	–	6.65	–	–	–
COc1cccc(-c2cn3cc(-c4ccccc4)nc3c(N)n2)c1	37	24	30	21	–	–	–	–	–
O=C(Nc1nccn2cc(-c3ccccc3)nc12)c1cccnc1	24	13	22	42	–	–	–	–	–
O=C(Nc1nccn2cc(-c3ccccc3)nc12)c1ccco1	25	34	19	40	–	–	–	–	–
COc1ccc(-c2cn3cc(-c4ccccc4)nc(NC(=O)c4ccccc4)c3n2)cc1	3	1	1	–	–	6.51	–	–	–
COc1ccc(-c2cn3ccnc(N)c3n2)cc1	1	1	1	1	–	–	–	–	–
O=C(Nc1nc(-c2ccccc2)cn2cc(-c3ccccc3)nc12)c1ccc(F)cc1	1	1	2	–	–	7.42	–	–	–
COc1ccc(-c2cn3cc(-c4ccccc4)nc(N)c3n2)cc1	–	1	1	27	6.28	–	–	–	–
COc1ccc(-c2cn3ccnc(NC(=O)c4ccccc4)c3n2)cc1	1	1	1	–	–	6.92	–	–	–
Nc1nc(-c2cccc(NC(=O)Cc3ccccc3)c2)cn2cc(-c3ccccc3)nc12	37	33	7	8	–	–	–	–	–
